Data as given in ChEMBL document CHEMBL1155309, “Synthesis of 3,6-disubstituted 7H-1,2,4-triazolo[3,4-b]-1,3,4-thiadiazines as novel analgesic/anti-inflammatory compounds” (Eur J Med Chem, 2009).

Experiments:
Mus musculus [1] = assay: Antiinflammatory activity in BALB/c mouse assessed as inhibition of carrageenan-induced paw edema at 200 mg/kg, po after 360 mins; type: functional; settings: 6 h
Summary of the method: (§1)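 Oral dosing in 0.5% CMC/water suspension, vehicle for controls. 1 h later, carrageenan (0.5 mg/25 µl saline) injected subplantar into right hind paw, 25 µl saline into left. Right–left footpad thickness measured by dial callipers every 90 min for 6 h. % inhibition = [(n − n′)/n]×100 versus control. Groups of 3 (100 mg/kg screen) or 4–5 mice.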

Mus musculus [2] = assay: Analgesic activity in BALB/c mouse assessed as decrease in acetic acid-induced writhing at 100 mg/kg, po administered 1 hr prior to acetic acid challenge by Koster's test; type: functional
Summary of the method: (§2)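 Test samples suspended in distilled water/0.5% CMC given orally; vehicle to controls. 1 h later, 3% (w/v) acetic acid i.p. (0.1 ml/10 g). Starting 5 min after injection, writhings counted for 10 min. Result expressed as % change from writhing controls. Groups of 4 mice (preliminary 100 mg/kg) or 4–5 mice (50/200 mg/kg). Two-tailed Student's t test.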

Mus musculus [3] = assay: Analgesic activity in BALB/c mouse assessed as decrease in acetic acid-induced writhing at 50 mg/kg, po administered 1 hr prior to acetic acid challenge by Koster's test; type: functional; summary of the method: as §2
Mus musculus [4] = assay: Analgesic activity in BALB/c mouse assessed as decrease in acetic acid-induced writhing at 200 mg/kg, po administered 1 hr prior to acetic acid challenge by Koster's test; type: functional; summary of the method: as §2
Mus musculus [5] = assay: Antioxidant activity in BALB/c mouse assessed as TBARS level per gram of wet weight of tissue at 200 mg/kg, po; type: functional; design: unit: nmol/g
Summary of the method: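 Mice dosed orally at 200 mg/kg were killed under ether 8 h after the writhing test and stomachs removed. Tissue extract supernatant obtained by centrifugation (1000×g 10 min, then 2000×g 30 min, 4 °C). Heated with TBA in boiling water for 60 min, TCA added, absorbance read at 532 nm against blank tissue. Calibrated with 1,1,3,3-tetraethoxypropane; reported as nmol TBARS/g wet tissue.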

Mus musculus [6] = assay: Acute toxicity in BALB/c mouse assessed as diarrhea and depression at 50 to 200 mg/kg, po after 72 hrs; type: organism-based; design: dose 50-200 mg/kg, route oral; settings: in vivo
Mus musculus [7] = assay: Antiinflammatory activity in BALB/c mouse assessed as inhibition of carrageenan-induced paw edema at 100 mg/kg, po after 180 mins; settings: 3 h
Mus musculus [8] = assay: Antiinflammatory activity in BALB/c mouse assessed as inhibition of carrageenan-induced paw edema at 200 mg/kg, po after 270 mins; settings: 4.5 h
Mus musculus [9] = assay: Gastrointestinal toxicity in BALB/c mouse assessed as acute ulcerogenic risk at 200 mg/kg, po; type: organism-based; design: dose 200 mg/kg, route oral; settings: in vivo
Summary of the method: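 Mice, fasted overnight with free water, received 200 mg/kg orally as a suspension in distilled water with 0.5% carboxymethyl cellulose, in groups of 4–5. They were first used in the acetic acid writhing test. Eight hours after that test they were killed under deep ether anaesthesia, and their stomachs were removed and scored for ulcers. Acetylsalicylic acid 200 mg/kg was the reference.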

Mus musculus [10] = assay: Antiinflammatory activity in BALB/c mouse assessed as inhibition of carrageenan-induced paw edema at 200 mg/kg, po after 90 mins; type: functional; settings: 1.5 h; summary of the method: as §1
Mus musculus [11] = assay: Antiinflammatory activity in BALB/c mouse assessed as inhibition of carrageenan-induced paw edema at 200 mg/kg, po after 270 mins; type: functional; settings: 4.5 h; summary of the method: as §1
Mus musculus [12] = assay: Antiinflammatory activity in BALB/c mouse assessed as inhibition of carrageenan-induced paw edema at 100 mg/kg, po after 90 mins; type: functional; settings: 1.5 h; summary of the method: as §1
Mus musculus [13] = assay: Antiinflammatory activity in BALB/c mouse assessed as inhibition of carrageenan-induced paw edema at 100 mg/kg, po after 270 mins; type: functional; settings: 4.5 h; summary of the method: as §1
Mus musculus [14] = assay: Antiinflammatory activity in BALB/c mouse assessed as inhibition of carrageenan-induced paw edema at 100 mg/kg, po after 180 mins; type: functional; settings: 3 h; summary of the method: as §1
Mus musculus [15] = assay: Antiinflammatory activity in BALB/c mouse assessed as inhibition of carrageenan-induced paw edema at 50 mg/kg, po after 90 mins; type: functional; settings: 1.5 h; summary of the method: as §1
Mus musculus [16] = assay: Antiinflammatory activity in BALB/c mouse assessed as inhibition of carrageenan-induced paw edema at 50 mg/kg, po after 360 mins; type: functional; settings: 6 h; summary of the method: as §1
Mus musculus [17] = assay: Antiinflammatory activity in BALB/c mouse assessed as inhibition of carrageenan-induced paw edema at 100 mg/kg, po after 360 mins; type: functional; settings: 6 h; summary of the method: as §1

| Structure (SMILES) | inhibition in vivo at 200 mg/kg (Mus musculus [1]) [%] | inhibition in vivo at 100 mg/kg (Mus musculus [2]) [%] | inhibition in vivo at 50 mg/kg (Mus musculus [3]) [%] | inhibition in vivo at 200 mg/kg (Mus musculus [4]) [%] | Activity (Mus musculus [5]) [nmol] | Activity (Mus musculus [6]) | inhibition in vivo at 100 mg/kg (Mus musculus [7]) [%] | inhibition in vivo at 200 mg/kg (Mus musculus [8]) [%] | Activity (Mus musculus [9]) | inhibition in vivo at 200 mg/kg (Mus musculus [10]) [%] | inhibition in vivo at 200 mg/kg (Mus musculus [11]) [%] | inhibition in vivo at 100 mg/kg (Mus musculus [12]) [%] | inhibition in vivo at 100 mg/kg (Mus musculus [13]) [%] | inhibition in vivo at 100 mg/kg (Mus musculus [14]) [%] | inhibition in vivo at 50 mg/kg (Mus musculus [15]) [%] | inhibition in vivo at 50 mg/kg (Mus musculus [16]) [%] | inhibition in vivo at 100 mg/kg (Mus musculus [17]) [%] |
| --- | --- | --- | --- | --- | --- | --- | --- | --- | --- | --- | --- | --- | --- | --- | --- | --- | --- |
| COc1ccc(Cc2nnc3n2N=C(c2ccc(F)cc2)CS3)cc1 | 41.7 | 26.3 | 20.5 | 31.5 | 95.4 | Non-toxic | 34.3 | 53.6 |  |  |  |  |  |  |  |  |  |
| COc1cc(Cc2nnc3n2N=C(c2ccc(F)cc2)CS3)cc(OC)c1OC | 25 | 35 | 22.1 | 52.2 | 107.6 | Non-toxic | 26.8 | 24.9 |  |  |  |  |  |  |  |  |  |
| COc1ccc(Cc2n[nH]c(=S)n2N)cc1 | 33.3 | 30.2 | 23.4 | 46.7 | 93 | Non-toxic |  | 32.2 | Non-toxic |  |  |  |  |  |  |  |  |
| COc1ccc(CCc2nnc3n2N=C(c2ccccc2)CS3)cc1 | 37.5 | 42.8 | 6.4 | 44.2 | 110.8 | Non-toxic |  | 50 |  |  |  |  |  |  |  |  |  |
| COc1cc(CCc2n[nH]c(=S)n2N)cc(OC)c1OC | 41.7 | 52.4 | 23.1 | 54.2 | 104.3 | Non-toxic |  |  |  | 39.3 | 20.4 |  |  |  |  |  |  |
| COc1cc(Cc2nnc3n2N=C(c2ccccc2)CS3)cc(OC)c1OC | 33.3 | 53 | 32.4 | 58.4 | 92.2 | Non-toxic | 34.9 | 32.2 | Non-toxic |  |  | 24 | 23.6 |  |  |  |  |
| COc1ccc2c(c1)c(CC(=O)O)c(C)n2C(=O)c1ccc(Cl)cc1 [INDOMETHACIN] |  |  |  |  |  |  | 43.1 |  |  |  |  | 41.9 |  |  |  |  |  |
| COc1ccc(Cc2nnc3n2N=C(c2ccc(Cl)cc2)CS3)cc1 | 38.9 | 33 | 9.9 | 39 | 97.9 | Non-toxic |  | 25 | Non-toxic |  |  |  |  |  |  |  |  |
| COc1cc(Cc2n[nH]c(=S)n2N)cc(OC)c1OC | 21.2 | 85.8 | 21.6 | 61 | 96.2 | Non-toxic |  |  |  |  | 49.2 |  |  | 30 | 32.3 | 24.9 |  |
| COc1cc(CCc2nnc3n2N=C(c2ccc(Cl)cc2)CS3)cc(OC)c1OC | 25 | 50.2 | 28.5 | 54.8 | 101.9 | Non-toxic | 36.9 | 39.1 |  |  |  | 29.3 | 34.3 |  |  |  |  |
| COc1ccc(Cc2nnc3n2N=C(c2ccccc2)CS3)cc1 |  | 39.5 | 14.3 | 46.4 | 112.3 | Non-toxic |  |  |  |  |  |  |  |  |  |  |  |
| COc1cc(CCc2nnc3n2N=C(c2ccccc2)CS3)cc(OC)c1OC | 29.2 | 17.1 | 32.4 | 27.5 | 100.3 | Non-toxic | 38.5 | 46.4 |  |  |  | 31.7 |  |  |  |  |  |
| CC(=O)Oc1ccccc1C(=O)O [ASPIRIN] |  |  |  | 54.4 | 118.2 |  |  |  |  |  |  |  |  |  |  |  |  |
| COc1cc(CCc2nnc3n2N=C(c2ccc(F)cc2)CS3)cc(OC)c1OC | 23 | 43.1 | 35.2 | 56.1 | 105.1 | Non-toxic |  | 46.4 |  |  |  | 40.7 | 57.9 | 21.4 | 34.5 |  | 38.9 |
| COc1ccc(CCc2nnc3n2N=C(c2ccc(F)cc2)CS3)cc1 | 27.1 | 29.2 | 25 | 37 | 103.5 | Non-toxic | 33.7 | 34 |  |  |  | 26 |  |  |  |  |  |
| COc1ccc(CCc2n[nH]c(=S)n2N)cc1 | 37.5 | 56.6 | 9.5 | 56.1 | 105.9 | Non-toxic |  | 33.9 | Non-toxic |  |  |  |  |  |  |  |  |
| COc1cc(Cc2nnc3n2N=C(c2ccc(Cl)cc2)CS3)cc(OC)c1OC | 25 | 32.6 | 13.5 | 23.4 | 101.1 | Non-toxic |  | 41 |  |  |  |  |  |  |  |  |  |
| COc1ccc(CCc2nnc3n2N=C(c2ccc(Cl)cc2)CS3)cc1 | 50 | 71.5 | 20.2 | 62.4 | 108.4 | Non-toxic | 29.4 |  |  |  | 20.4 |  |  |  |  |  |  |
